{"data": "Experimental data gathered from unrelated publications", "target": "Mitogen-activated protein kinase 12 (MAPK12, Homo sapiens, UniProt P53778)", "Residues used in one study (P53778 1-367)": "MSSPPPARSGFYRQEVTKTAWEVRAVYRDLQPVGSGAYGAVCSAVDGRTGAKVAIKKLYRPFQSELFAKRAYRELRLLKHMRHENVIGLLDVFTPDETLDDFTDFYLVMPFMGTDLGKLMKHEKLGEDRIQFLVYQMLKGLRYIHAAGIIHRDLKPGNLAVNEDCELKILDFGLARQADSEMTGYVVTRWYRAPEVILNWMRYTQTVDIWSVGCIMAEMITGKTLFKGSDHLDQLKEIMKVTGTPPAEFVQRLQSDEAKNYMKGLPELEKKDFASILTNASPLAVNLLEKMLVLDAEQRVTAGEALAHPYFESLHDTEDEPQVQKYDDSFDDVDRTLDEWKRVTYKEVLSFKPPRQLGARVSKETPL", "note": "Compare with care: the assays were run in different laboratories."}
{"SMILES": "Nc1c(C(=O)NCc2ccc(C(=O)NCCCC3CCCCC3)cc2)cnn1-c1ccccc1", "test": "cell-free assay, competition with immobilised ligand", "setting": "0.1 µM", "quantity": "remaining binding", "value": "100%"}
{"SMILES": "Cc1ccc(Nc2nccc(N(C)c3ccc4c(C)n(C)nc4c3)n2)cc1S(N)(=O)=O", "test": "enzyme activity, inhibitor", "setting": "0.3 µM", "quantity": "inhibition", "value": "-5%"}
{"SMILES": "CC(C)(C)c1nc(-c2cccc(NS(=O)(=O)c3c(F)cccc3F)c2F)c(-c2ccnc(N)n2)s1", "test": "enzyme activity, inhibitor, radiometric", "setting": "1 µM", "quantity": "remaining activity", "value": "102%"}
{"SMILES": "CC1CCCN1c1nccc(-c2cnn3ncccc23)n1 (stereo not shown)", "test": "binding", "setting": "1 µM", "quantity": "remaining binding", "value": "90%"}
{"SMILES": "O=C(Nc1cnn(-c2csc(C(=O)NC3COC3)c2)c1)Nc1c(F)cccc1Cl", "test": "enzyme activity, inhibitor", "setting": "5 µM", "quantity": "remaining activity", "value": "98.3%"}
{"SMILES": "CCN(CC)CCNC(=O)c1c(C)[nH]c(/C=C2\\C(=O)Nc3ccc(F)cc32)c1C", "test": "enzyme activity, inhibitor", "setting": "10 µM", "quantity": "inhibition", "value": "-3%"}
{"SMILES": "Oc1cccc(-c2nc(N3CCOCC3)c3oc4ncccc4c3n2)c1", "test": "cell-free assay", "setting": "0.5 µM", "quantity": "remaining signal", "value": "93.4%"}
{"SMILES": "Cc1nccc(COC(=O)N2C[C@@H]3[C@@H](CNC(=O)c4ccc5[nH]nnc5c4)[C@@H]3C2)n1", "test": "cell-free assay, competition with immobilised ligand", "setting": "1 µM", "quantity": "remaining binding", "value": "79%"}
{"SMILES": "COc1cc(Cl)c(C(=O)N[C@@H](CN[C@H]2CC[C@@H](N)CC2)Cc2ccc(C#N)cc2)cc1-c1ccc(CN[C@H](C)c2ccc(C)cc2)o1", "test": "enzyme activity, inhibitor", "setting": "1 µM", "quantity": "remaining activity", "value": "109%"}
{"SMILES": "CCC(=O)N[C@H]1CC[C@@H](C(=O)N(C)c2ccc(-c3nc4ccccc4o3)cc2)C1", "test": "cell-free assay, competition with immobilised ligand", "setting": "1 µM", "quantity": "remaining binding", "value": "67%"}
{"SMILES": "COc1cc(Nc2cnc(C#N)c(O[C@H](C)CN(C)C)n2)ncc1-c1cnn(C)c1", "test": "enzyme activity, inhibitor, radiometric", "setting": "10 µM", "quantity": "remaining activity", "value": "109%"}
{"SMILES": "CCOc1cc(-c2nncn2C)ccc1Nc1ncc2cc(C)nc(NCC(C)(C)C)c2n1", "test": "enzyme activity, inhibitor, FRET", "setting": "1 µM", "quantity": "inhibition", "value": "< 15%"}
{"SMILES": "CNC(=O)c1cc(Oc2ccc(NC(=O)Nc3ccc(Cl)c(C(F)(F)F)c3)cc2)ccn1", "test": "cell-free assay", "setting": "0.5 µM", "quantity": "remaining signal", "value": "94.2%"}
{"SMILES": "CCCOc1ccc(OC)c(F)c1C(=O)c1ccc(C(=O)N[C@@H]2CNC[C@H]2NC(=O)c2ccc3[nH]ncc3c2)cc1", "test": "enzyme activity, inhibitor", "setting": "10 µM", "quantity": "remaining activity", "value": "97%"}
{"SMILES": "Oc1cccc(-c2nc(N3CCOCC3)c3oc4ncccc4c3n2)c1", "test": "enzyme activity, inhibitor", "setting": "10 µM", "quantity": "remaining activity", "value": "76%"}
{"SMILES": "C[C@H](c1ccc(F)cc1)N(Cc1cccc(C(=O)O)c1)C(=O)c1cnc2ccccc2c1", "test": "cell-free assay, competition with immobilised ligand", "setting": "1 µM", "quantity": "remaining binding", "value": "65%"}
{"SMILES": "CC(C)(C)C(=O)c1sc(NC2CCCCC2)nc1N", "test": "enzyme activity, inhibitor", "setting": "10 µM", "quantity": "remaining activity", "value": "89%"}
{"SMILES": "CCN(CC)c1ccc(C2=NNC(=O)CC2C)cc1[N+](=O)[O-] (stereo not shown)", "test": "enzyme activity, inhibitor", "setting": "10 µM", "quantity": "remaining activity", "value": "104%"}
{"SMILES": "CC(=O)C1=C(C)N(c2cccc(C(F)(F)F)c2)C(=O)N[C@@H]1c1ccc(C#N)nc1", "test": "cell-free assay, competition with immobilised ligand", "setting": "1 µM", "quantity": "remaining binding", "value": "77.4%"}
{"SMILES": "COc1cc2ncnc(Nc3ccc(Oc4ccccc4)c(C)c3C)c2cc1OC", "test": "enzyme activity, inhibitor", "setting": "1 µM", "quantity": "inhibition", "value": "2%"}
{"SMILES": "Cc1c(NC(=O)c2cc(C(N)=O)nc3cc(F)ccc23)c(C(F)(F)F)nn1Cc1ccc(C(C)(C)C)cc1", "test": "cell-free assay, competition with immobilised ligand", "setting": "1 µM", "quantity": "remaining binding", "value": "56%"}
{"SMILES": "CC/C(=N\\NC(=O)NCc1cccc(O)c1)c1ccc(O)c(C)c1O", "test": "enzyme activity, inhibitor", "setting": "0.1 µM", "quantity": "inhibition", "value": "-1.6%"}
{"SMILES": "CS(=O)(=O)c1cc(C2(NC(=O)c3cncc4c3cnn4-c3ccc(F)cc3)CC2)ccn1", "test": "cell-free assay, competition with immobilised ligand", "setting": "1 µM", "quantity": "remaining binding", "value": "100%"}
{"SMILES": "CC(C)(O)[C@H]1CC[C@H](Nc2ccc3ncc(-c4cccc(C(F)(F)F)c4)n3n2)CC1", "test": "enzyme activity, inhibitor", "setting": "1 µM", "quantity": "remaining activity", "value": "93.8%"}
{"SMILES": "Cn1c(=O)n(-c2ccc(C(C)(C)C#N)cc2)c2c3cc(-c4cnc5ccccc5c4)ccc3ncc21", "test": "enzyme activity, inhibitor", "setting": "10 µM", "quantity": "remaining activity", "value": "101%"}
{"SMILES": "O=C(Nc1cccnn1)N1CCC(=Cc2cccc(Oc3ccc(C(F)(F)F)cn3)c2)CC1", "test": "cell-free assay, competition with immobilised ligand", "setting": "1 µM", "quantity": "remaining binding", "value": "100%"}
{"SMILES": "N#CCCc1ccc2c(c1)-c1[nH]c3ccc([N+](=O)[O-])cc3c1CC(=O)N2", "test": "cell-free assay", "setting": "0.5 µM", "quantity": "remaining signal", "value": "98.9%"}
{"SMILES": "Cc1ccc(C(=O)Nc2ccc(CN3CCN(C)CC3)c(C(F)(F)F)c2)cc1C#Cc1cnc2cccnn12", "test": "enzyme activity, inhibitor", "setting": "23.5 nM", "quantity": "remaining activity", "value": "70%"}
